Key:
[1] = Stability of compound in human whole blood assessed as half life; format: ADME, tissue-based
[2] = Stability of compound in human plasma assessed as half life; format: ADME, cell-free
[3] = Induction of Coenzyme A regeneration in human IMR-32 PANK2 knockdown cells at 50 uM for 24 hrs by HPLC analysis relative to control; format: functional
Summary of the method: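 PANK2-knockout neuroblastoma cells were grown in MEM with 10% FBS and 1 µg/mL puromycin and seeded at 0.2×10⁶ cells/well. After 72 h, they were dosed at 50 µM in DMSO (final 0.1%) at 37 °C. Washed, frozen pellets were reconstituted in ammonium acetate (pH 5.1) with internal standard, and free CoA was measured by LC-MS/MS. Intracellular volume was taken as 2 µL/10⁶ cells; results are fold over vehicle-treated cells.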

[4] = Increase in free coenzyme A level in C57BL6 mouse brain at 500 mg/kg, po administered as single dose measured after 1 hr UPLC quadrupole-time-of-flight mass spectrometry (Rvb =0%); format: functional
Summary of the method: (§1)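 C57BL6 mice, three per time point, received one oral 500 mg/kg dose of isotopically labeled prodrug, and brains were taken at 0, 1, 6 and 24 h. Brains were homogenized in water (3 mL/g), protein was precipitated with MeOH, and dried supernatant was reconstituted in 10 mM ammonium acetate (pH ~5). Analysis was UPLC-QTOF MS in positive ESI, scoring labeled CoA (+6, +4 amu) as a share of free CoA.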

[5] = Increase in free coenzyme A level in C57BL6 mouse brain at 500 mg/kg, po administered as single dose measured after 6 hrs UPLC quadrupole-time-of-flight mass spectrometry (Rvb =0%); format: functional; summary of the method: as §1
[6] = Increase in free coenzyme A level in C57BL6 mouse brain at 500 mg/kg, po administered as single dose measured after 24 hrs UPLC quadrupole-time-of-flight mass spectrometry (Rvb =0%); format: functional; summary of the method: as §1
[7] = Apparent permeability in porcine brain endothelial cells; format: ADME, cell-based, Sus scrofa, Endothelial cell; settings: pig
[8] = Stability of compound in human hepatocytes assessed as half life; format: ADME, cell-based, Hepatocyte

SMILES | half-life [1] [min] | fold change (FC) [3] | further results
COC(=O)CCNC(=O)[C@@H]1O[P@](=O)(OCOC(=O)c2scnc2C)OCC1(C)C (relative stereo) | < 9.6 |  | 
COC(=O)CCNC(=O)[C@@H]1O[P@](=O)(OCOC(=O)c2cncs2)OCC1(C)C (relative stereo) |  |  | half-life [2]: < 9.6 min
COC(=O)CCNC(=O)[C@@H]1OP(=O)(OCOC(=O)OC(C)C)OCC1(C)C (mixture of isomers) |  | 199 | 
COC(=O)CCNC(=O)[C@@H]1O[P@](=O)(OCOC(=O)c2ccns2)OCC1(C)C (relative stereo) | < 9.6 |  | 
COC(=O)CCNC(=O)[C@@H]1O[P@](=O)(Oc2ccc(C#N)cc2)OCC1(C)C | 27.6 | 7 | 
CC(C)(C)C(=O)OCO[P@@]1(=O)OCC(C)(C)[C@H](C(=O)NCCC(=O)O)O1 | > 60 | 4 | 
CCC(CC)C(=O)OCOP1(=O)OCC(C)(C)[C@H](C(=O)NCCC(=O)OC)O1 (mixture of isomers) |  | 369 | 
CC(C)(C)C(=O)OCO[P@@]1(=O)OCC(C)(C)[C@H](C(=O)NCCC(=O)OCCc2ccccn2)O1 | < 9.6 | 100 | 
CO[13C](=O)[13CH2][13CH2][15NH]C(=O)[C@@H]1OP(=O)(OCOC(=O)C(C)(C)C)OCC1(C)C (stereo partly specified) |  |  | Activity [4]: 0%; Activity [5]: 2.7%; Activity [6]: 12.9%
COC(=O)CCNC(=O)[C@@H]1OP(=O)(OCOC(=O)c2ccns2)OCC1(C)C (mixture of isomers) |  | 37 | 
COC(=O)CCNC(=O)[C@@H]1OP(=O)(OCOC(=O)C2(C(N)=O)CC2)OCC1(C)C (mixture of isomers) |  | 12 | 
CCCC(=O)OCOP1(=O)OCC(C)(C)[C@H](C(=O)NCCC(=O)OC)O1 (mixture of isomers) |  | 84 | 
COC(=O)CCNC(=O)[C@@H]1O[P@@](=O)(OCOC(=O)C(C)(C)C)OCC1(C)C |  | 198 | 
CCc1cc(C(=O)OCO[P@@]2(=O)OCC(C)(C)[C@H](C(=O)NCCC(=O)OC)O2)n(C)n1 | ≥ 58.2 | 14 | Papp [7]: 11.8 ×10⁻⁶ cm/s; half-life [8]: 18 min
COC(=O)CCNC(=O)[C@@H]1O[P@@](=O)(OCOC(=O)c2ccns2)OCC1(C)C (relative stereo) | < 9.6 |  | 
COC(=O)CCNC(=O)C1OP(=O)(Oc2ccc(F)cc2)OCC1(C)C (mixture of isomers) | > 60 |  | 
COC(=O)CCNC(=O)[C@@H]1O[P@@](=O)(OCOC(=O)c2cncs2)OCC1(C)C (relative stereo) |  |  | half-life [2]: < 9.6 min
COC(=O)CCNC(=O)[C@@H]1OP(=O)(OCOC(=O)c2scnc2C(C)(C)C)OCC1(C)C (mixture of isomers) |  | 3 | 
COC(=O)CCNC(=O)[C@@H]1OP(=O)(OCOC(=O)C(C)C)OCC1(C)C (mixture of isomers) |  | 92 | 

SMILES | half-life [1] [min] | fold change (FC) [3] | further results
COC(=O)CCNC(=O)[C@@H]1O[P@](=O)(Oc2ccc(C(F)(F)F)cc2)OCC1(C)C | > 60 | 102 | 
COC(=O)CCNC(=O)[C@@H]1O[P@@](=O)(OCOC(=O)c2cc(C(C)(C)C)n[nH]2)OCC1(C)C | > 60 | 101 | Papp [7]: 5.3 ×10⁻⁶ cm/s; half-life [8]: 30 min
CC(C)(C)C(=O)OCO[P@@]1(=O)OCC(C)(C)[C@H](C(=O)NCCC(=O)OCCS(C)(=O)=O)O1 | < 9.6 | 121 | 
COC(=O)CCNC(=O)[C@@H]1O[P@@](=O)(OCOC(=O)c2ccnn2C)OCC1(C)C (relative stereo) | > 60 |  | 
COC(=O)CCNC(=O)[C@@H]1O[P@](=O)(Oc2ccc(C[C@H](N)C(=O)OC)cc2)OCC1(C)C | 30 | 81 | 
COC(=O)CCNC(=O)[C@@H]1O[P@@](=O)(Oc2ccc(F)cc2)OCC1(C)C |  | 2 | 
COC(=O)CCNC(=O)[C@@H]1OP(=O)(OCOC(=O)c2scnc2C)OCC1(C)C (mixture of isomers) |  | 44 | 
CC(C)(C)C(=O)OCO[P@@]1(=O)OCC(C)(C)[C@H](C(=O)NCCC(=O)OCc2cncs2)O1 | < 9.6 | 133 | 
COC(=O)CCNC(=O)[C@@H]1O[P@@](=O)(OCOC(=O)c2scnc2C)OCC1(C)C | > 60 | 40 | Papp [7]: 5.1 ×10⁻⁶ cm/s; half-life [8]: 30 min
COC(=O)CCNC(=O)[C@@H]1O[P@](=O)(Oc2ccc(F)cc2)OCC1(C)C |  | 87 | Papp [7]: 16 ×10⁻⁶ cm/s
COC(=O)CCNC(=O)[C@@H]1OP(=O)(Oc2ccc(F)cc2)OCC1(C)C (mixture of isomers) | > 60 |  | 
CCc1cc(C(=O)OCOP2(=O)OCC(C)(C)[C@H](C(=O)NCCC(=O)OC)O2)n(C)n1 (mixture of isomers) |  | 130 | 
COC(=O)CCNC(=O)[C@@H]1OP(=O)(OCOC(=O)c2ccnn2C)OCC1(C)C (mixture of isomers) |  | 58 | 
COC(=O)CCNC(=O)[C@@H]1OP(=O)(OCOC(=O)c2cc(C)nn2C)OCC1(C)C (mixture of isomers) |  | 42 | 
COC(=O)CCNC(=O)[C@@H]1O[P@@](=O)(OCOC(=O)c2ocnc2C)OCC1(C)C (relative stereo) | 31.2 |  | 
COC(=O)CCNC(=O)[C@@H]1OP(=O)(OCOC(=O)c2cnccn2)OCC1(C)C (mixture of isomers) |  | 77 | 
COC(=O)CCNC(=O)[C@@H]1O[P@](=O)(OCOC(=O)c2ccnn2C)OCC1(C)C | < 9.6 |  | 
COC(=O)CCNC(=O)[C@@H]1OP(=O)(OCOC(=O)c2cncs2)OCC1(C)C (mixture of isomers) |  | 88 | 
COC(=O)CCNC(=O)[C@@H]1OP(=O)(OCOC(=O)c2cc(C(C)(C)C)n[nH]2)OCC1(C)C (mixture of isomers) |  | 85 | 

SMILES | half-life [1] [min] | fold change (FC) [3] | further results
COC(=O)CCNC(=O)[C@@H]1O[P@](=O)(OCOC(=O)c2scnc2C(C)(C)C)OCC1(C)C (relative stereo) | 26.4 |  | 
COC(=O)CCNC(=O)[C@@H]1O[P@](=O)(OCOC(=O)c2cc(C)nn2C)OCC1(C)C (relative stereo) | < 9.6 |  | 
COC(=O)CCNC(=O)[C@@H]1O[P@](=O)(Oc2ccccc2C(=O)OC)OCC1(C)C |  | 4 | 
COC(=O)CCNC(=O)[C@@H]1OP(=O)(OCOC(=O)c2ccccc2)OCC1(C)C (mixture of isomers) |  | 278 | 
COC(=O)CCNC(=O)[C@@H]1O[P@@](=O)(OCOC(=O)c2scnc2C(C)(C)C)OCC1(C)C (relative stereo) | > 60 |  | 
COC(=O)CCNC(=O)[C@@H]1O[P@](=O)(OCOC(=O)c2cc(C(C)(C)C)n[nH]2)OCC1(C)C (relative stereo) | < 9.6 |  | 
COC(=O)CCNC(=O)[C@@H]1OP(=O)(OCOC(=O)c2ocnc2C)OCC1(C)C (mixture of isomers) |  | 39 | 
CCOC(=O)CCNC(=O)[C@@H]1O[P@@](=O)(OCOC(=O)C(C)(C)C)OCC1(C)C | 16.8 | 85 | 
CCc1cc(C(=O)OCO[P@]2(=O)OCC(C)(C)[C@H](C(=O)NCCC(=O)OC)O2)n(C)n1 (relative stereo) | < 9.6 |  | 
COC(=O)CCNC(=O)[C@@H]1O[P@](=O)(Oc2ccc(S(F)(F)(F)(F)F)cc2)OCC1(C)C | 30 | 34 | 
CC(C)(C)OC(=O)CCNC(=O)[C@@H]1OP(=O)(OCOC(=O)C(C)(C)C)OCC1(C)C (mixture of isomers) | > 60 | 2 | 
COC(=O)CCNC(=O)[C@@H]1O[P@@](=O)(OCOC(=O)c2cc(C)nn2C)OCC1(C)C (relative stereo) | > 60 |  | 
CO[13C](=O)[13CH2][13CH2][15NH]C(=O)[C@@H]1OP(=[18O])(OCOC(=O)C(C)(C)C)OCC1(C)C (stereo partly specified) |  |  | Activity [4]: 0%; Activity [5]: 5.3%; Activity [6]: 2.1%
COC(=O)CCNC(=O)[C@@H]1OP(=O)(OCOC(=O)c2ccncc2)OCC1(C)C (mixture of isomers) |  | 35 | 
COC(=O)CCNC(=O)[C@@H]1O[P@](=O)(OCOC(=O)C(C)(C)C)OCC1(C)C |  | 106 | 
CC(C)(C)C(=O)OCO[P@@]1(=O)OCC(C)(C)[C@H](C(=O)NCCC(=O)OC2CCN(Cc3ccccc3)C2)O1 (stereo partly specified) | 11.4 | 207 | 
COC(=O)CCNC(=O)[C@@H]1O[P@](=O)(OCOC(=O)c2ocnc2C)OCC1(C)C | 16.2 |  | 
COC(=O)CCNC(=O)[C@@H]1O[P@@](=O)(OC(C)OC(=O)C(C)(C)C)OCC1(C)C (stereo partly specified) |  | 3 | 
